Experimental data taken from ChEMBL document CHEMBL4028805, “Phenylthiazole Antibacterial Agents Targeting Cell Wall Synthesis Exhibit Potent Activity in Vitro and in Vivo against Vancomycin-Resistant Enterococci” (J Med Chem, 2017).
≈ marks a conversion by molar mass, not a printed value. Calls of active or inactive are those of the source.

Assays:
[1] = test system: Enterococcus faecium; experiment: Ratio of MBC50 to MIC50 for Enterococcus faecium clinical isolates; type: functional
Summary of the method: (§1)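 MIC by CLSI broth microdilution in TSB (E. faecalis) or BHI (E. faecium), 37 °C for 18–22 h, taken as the lowest concentration without visible growth. For MBC, 5 μL aliquots were spotted onto TSA (E. faecalis) or BHI agar (E. faecium) and incubated 37 °C for 18–22 h; MBC is the concentration giving >99% drop in count. MIC50/MBC50 cover 50% of isolates.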

[2] = test system: Enterococcus faecalis; experiment: Bactericidal activity against vancomycin-resistant Enterococcus faecalis clinical isolates after 18 to 22 hrs by broth microdilution method; type: functional
Summary of the method: (§2)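 MBC follows the broth microdilution MIC. 5 μL aliquots spotted onto TSA (E. faecalis) or BHI agar (E. faecium), incubated 37 °C for 18–22 h. MBC is the concentration giving >99% reduction in bacterial count. MBC50 is the value for 50% of isolates.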

[3] = test system: Enterococcus faecalis; experiment: Antibacterial activity against vancomycin-resistant Enterococcus faecalis ATCC 51299 after 14 serial passages measured after 18 hrs by broth microdillution method; type: functional
Summary of the method: (§3)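 Multi-step selection over 14 passages in two weeks. McFarland 0.5 inoculum diluted 1:300 in TSB (E. faecalis) or BHI (E. faecium) to 1 × 10^5 CFU/mL. Each passage reinoculated at ~5 × 10^5 CFU/mL from the sub-inhibitory well of the previous plate. Compounds serially diluted in triplicate, incubated ≥18 h at 37 °C, MIC read visually. Resistance defined as >4-fold MIC rise.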

[4] = test system: Caenorhabditis elegans; experiment: Toxicity in Caenorhabditis elegans AU37 assessed as worm survival at 20 ug/ml after 24 hrs by microscopic analysis; conditions: caenorhabditis elegans, 24 h
Summary of the method: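 Adult C. elegans AU37, 15–20 per well, exposed in triplicate to 10 or 20 μg/mL, with sterile water as negative control. Viability checked by microscopy. Result reported as percent viable worms after 24 h exposure.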

[5] = test system: Enterococcus faecalis; experiment: Bactericidal activity against Enterococcus faecalis clinical isolates after 18 to 22 hrs by broth microdilution method; type: functional
Summary of the method: (§4)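 MBC determined after the broth microdilution MIC. 5 μL aliquots plated onto TSA (E. faecalis) or BHI agar (E. faecium) and incubated at 37 °C for 18–22 h. MBC is the concentration giving >99% reduction in cell count, reported as MBC50.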

[6] = test system: Enterococcus faecalis; experiment: Ratio of MBC50 to MIC50 for Enterococcus faecalis clinical isolates; type: functional; summary of the method: as §1
[7] = test system: Escherichia coli; experiment: Antibacterial activity against Escherichia coli 1411 harboring delta-acrAB after 18 to 22 hrs in absence of colistin by broth microdilution method; type: functional
[8] = test system: Enterococcus faecalis; experiment: Bacteriostatic activity against vancomycin-resistant Enterococcus faecalis HM-201 assessed as reduction in CFU at 4 times MIC after 24 hrs; type: functional
Summary of the method: (§5)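 Late-log cells diluted to ~5 × 10^6 CFU/mL and exposed in triplicate to 4 × MIC, in TSB (E. faecalis HM-201) or BHI (E. faecium ATCC 700221) at 37 °C. Sampled at 0, 2, 4, 6, 8, 10, 12 and 24 h, diluted serially in PBS and plated on TSA or BHI agar. CFU/mL counted after 18–22 h. DMSO served as negative control.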

[9] = test system: Escherichia coli; experiment: Antibacterial activity against Escherichia coli 1411 after 18 to 22 hrs in absence of colistin by broth microdilution method; type: functional
Summary of the method: (§6)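 Broth microdilution per CLSI guidelines. Gram-negatives grown in TSB. Each strain tested alone and again with colistin at ¼ × MIC to permeabilize the outer membrane. Plates incubated at 37 °C for 18–22 h. MIC read as the lowest concentration showing no visible growth.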

[10] = test system: Enterococcus faecium; experiment: Bactericidal activity against Vancomycin-resistant Enterococcus faecium clinical isolates after 18 to 22 hrs by broth microdilution method; type: functional; summary of the method: as §2
[11] = test system: Enterococcus faecium; experiment: Antibacterial activity against Enterococcus faecium clinical isolates after 18 to 22 hrs by broth microdilution method; type: functional
Summary of the method: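 Enterococcus faecium grown in BHI. MIC by CLSI broth microdilution, 37 °C for 18–22 h. Lowest concentration with no visible growth taken as MIC, reported as MIC50 across the isolates.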

[12] = test system: Enterococcus faecium; experiment: Bacteriostatic activity against vancomycin-resistant Enterococcus faecium ATCC 700221 assessed as reduction in CFU at 4 times MIC after 24 hrs; type: functional; summary of the method: as §5
[13] = test system: Enterococcus faecium; experiment: Antibacterial activity against vancomycin-resistant Enterococcus faecium ATCC HM-968 assessed as ratio of MIC after and before 3 serial passages measured after 18 hrs by broth microdillution method; type: functional
Summary of the method: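 Multi-step resistance selection: 0.5 McFarland suspension diluted 1:300 in BHI to a starting 1 × 10^5 CFU/mL. Broth microdilution MIC repeated for 14 passages over two weeks, each reseeded at ~5 × 10^5 CFU/mL from the sub-inhibitory well of the previous passage. Serial dilutions in triplicate, 37 °C for at least 18 h, MIC read visually. Resistance defined as a >4-fold MIC rise.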

[14] = test system: Enterococcus faecium; experiment: Antibacterial activity against vancomycin-resistant Enterococcus faecium ATCC 700221 after 18 to 22 hrs in absence of colistin by broth microdilution method; type: functional
[15] = test system: Enterococcus faecium; experiment: Bactericidal activity against Enterococcus faecium after 18 to 22 hrs by broth microdilution method; type: functional; summary of the method: as §4
[16] = test system: Enterobacter cloacae; experiment: Antibacterial activity against Enterobacter cloacae BAA-1154 after 18 to 22 hrs in presence of 1/4 times MIC colistin by broth microdilution method; type: functional; summary of the method: as §6
[17] = test system: HRT-18 cell line; experiment: Cytotoxicity against human HRT18 cells assessed as reduction in cell viability at 20 ug/ml after 24 hrs by MTS assay; type: cell-based; conditions: hrt-18, 24 h
Summary of the method: (§7)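 HRT-18 cells maintained in RPMI-1640 with 10% fetal horse serum at 37 °C, 5% CO2. Exposed to 5, 10, 20 or 40 μg/mL for 2 or 24 h, then MTS added and absorbance read at 490 nm. Viability expressed relative to untreated cells, n ≥ 3, one-way ANOVA with Dunnett's test.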

[18] = test system: Enterococcus faecalis; experiment: Antibacterial activity against Enterococcus faecalis clinical isolates after 18 to 22 hrs by broth microdilution method; type: functional
Summary of the method: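 CLSI broth microdilution against panels of enterococcal isolates. E. faecalis grown in TSB, E. faecium in BHI, 37 °C for 18–22 h. MIC is the lowest concentration without visible growth. MIC50 is the value inhibiting 50% of isolates in each group.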

[19] = test system: HRT-18 cell line; experiment: Cytotoxicity against human HRT18 cells assessed as reduction in cell viability at 40 ug/ml after 24 hrs by MTS assay; type: cell-based; conditions: hrt-18, 24 h; summary of the method: as §7
[20] = test system: Escherichia coli; experiment: Antibacterial activity against Escherichia coli O157:H7 ATCC 35150 after 18 to 22 hrs in absence of colistin by broth microdilution method; type: functional
[21] = test system: Klebsiella pneumoniae; experiment: Antibacterial activity against Klebsiella pneumoniae BAA-1706 after 18 to 22 hrs in absence of colistin by broth microdilution method; type: functional
[22] = test system: Enterococcus faecalis; experiment: Synergistic antimicrobial activity against Enterococcus faecalis ATCC 49533 after 20 hrs in presence of ciprofloxacin by checkerboard assay; type: functional
Summary of the method: (§8)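 Checkerboard in TSB with a starting inoculum of 1×10^5 CFU/mL. Compound and antibiotic diluted from 2× or 4× MIC along perpendicular axes. Incubated 20 h at 37 °C. ΣFIC calculated: ≤0.5 synergy, >0.5 to <2 additive, 2–4 indifference, >4 antagonism.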

[23] = test system: Enterococcus faecalis; experiment: Antibacterial activity against vancomycin-resistant Enterococcus faecalis ATCC 51299 assessed as ratio of MIC after and before 6 serial passages measured after 18 hrs by broth microdillution method; type: functional; summary of the method: as §3
[24] = test system: Enterococcus faecium; experiment: Bactericidal activity against vancomycin-resistant Enterococcus faecium ATCC 700221 at 4 times MIC after 2 hrs by time-kill assay; type: functional; summary of the method: as §5
[25] = test system: Pseudomonas aeruginosa; experiment: Antibacterial activity against Pseudomonas aeruginosa ATCC 15442 after 18 to 22 hrs in presence of 1/4 times MIC colistin by broth microdilution method; type: functional; summary of the method: as §6
[26] = test system: Enterococcus faecium; experiment: Ratio of MBC50 to MIC50 for vancomycin-resistant Enterococcus faecium ATCC 700221; type: functional
[27] = test system: Enterococcus faecium; experiment: Antibacterial activity against vancomycin-resistant Enterococcus faecium ATCC HM-968 assessed as ratio of MIC after and before 11 serial passages measured after 18 hrs by broth microdillution method; type: functional; summary of the method: as §3
[28] = test system: Acinetobacter baumannii; experiment: Antibacterial activity against Acinetobacter baumanii ATCC 19606 after 18 to 22 hrs in presence of 1/4 times MIC colistin by broth microdilution method; type: functional; conditions: ATCC 19606 = CIP 70.34 = JCM 6841; summary of the method: as §6
[29] = test system: Enterococcus faecalis; experiment: Antibacterial activity against Enterococcus faecalis ATCC 31975 at 4 to 8 times MIC after 48 hrs by broth microdillution method; type: functional
Summary of the method: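 Single-step resistance selection. Cultures of 5 × 10^8 to 5 × 10^10 CFU/mL spread on TSA containing compound at 2×, 4× or 8× MIC and incubated aerobically at 37 °C for 48 h. Colony MICs rechecked by broth microdilution. Frequency calculated as resistant colonies per inoculum.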

[30] = test system: Klebsiella pneumoniae; experiment: Antibacterial activity against Klebsiella pneumoniae BAA-1706 after 18 to 22 hrs in presence of 1/4 times MIC colistin by broth microdilution method; type: functional; summary of the method: as §6
[31] = test system: Enterobacter cloacae; experiment: Antibacterial activity against Enterobacter cloacae BAA-1154 after 18 to 22 hrs in absence of colistin by broth microdilution method; type: functional
[32] = test system: HRT-18 cell line; experiment: Cytotoxicity against human HRT18 cells assessed as reduction in cell viability up to 40 ug/ml after 2 hrs by MTS assay; type: cell-based; conditions: hrt-18, 2 h; summary of the method: as §7
[33] = test system: Staphylococcus aureus; experiment: Antibacterial against Methicillin-Resistant Staphylococcus aureus after 18 to 20 hrs by broth microdilution method; type: functional
[34] = test system: Enterococcus faecium; experiment: Bactericidal activity against vancomycin-resistant Enterococcus faecium ATCC 700221 at 4 times MIC after 24 hrs by time-kill assay; type: functional; summary of the method: as §5
[35] = test system: Acinetobacter baumannii; experiment: Antibacterial activity against Acinetobacter baumanii ATCC 19606 after 18 to 22 hrs in absence of colistin by broth microdilution method; type: functional; conditions: ATCC 19606 = CIP 70.34 = JCM 6841; summary of the method: as §6
[36] = test system: Pseudomonas aeruginosa; experiment: Antibacterial activity against Pseudomonas aeruginosa ATCC 15442 after 18 to 22 hrs in absence of colistin by broth microdilution method; type: functional
[37] = test system: Enterococcus faecalis; experiment: Synergistic antimicrobial activity against Enterococcus faecalis ATCC 49532 after 20 hrs in presence of ciprofloxacin by checkerboard assay; type: functional; summary of the method: as §8
[38] = test system: Enterococcus faecalis; experiment: Antibacterial activity against vancomycin-resistant Enterococcus faecalis ATCC 51299 assessed as ratio of MIC after and before 11 serial passages measured after 18 hrs by broth microdillution method; type: functional; summary of the method: as §3

CC(=O)NC[C@H]1CN(c2ccc(N3CCOCC3)c(F)c2)C(=O)O1 [LINEZOLID]
Ratio [1]: >4 | MBC50 [2]: 64 µg/mL (≈ 190 µM) | Activity [3]: Active | Activity [4]: Non-Toxic | MBC50 [5]: 64 µg/mL (≈ 190 µM) | Ratio [6]: >4 | MIC [7]: 8 µg/mL (≈ 23.7 µM) | Activity [8]: Active | MIC [9]: > 128 µg/mL | MBC50 [10]: 128 µg/mL (≈ 379 µM) | MIC50 [11]: 2 µg/mL (≈ 5.93 µM) | Activity [12]: Active | Ratio [13]: 1 | MIC [14]: 0.5 µg/mL (≈ 1.48 µM) | MBC50 [15]: 16 µg/mL (≈ 47.4 µM)

C/C(=N\NC(=N)N)c1sc(-c2ccc(-c3ccccc3)cc2)nc1C
MIC [16]: 1 µg/mL | Activity [17]: Non-Toxic | MIC50 [18]: 8 µg/mL (≈ 22.9 µM) | Activity [19]: Toxic | MIC [20]: > 128 µg/mL | MIC [21]: > 128 µg/mL | fractional inhibitory concentration index (FICI) [22]: 0.63 - 1 | Ratio [23]: 1 | MBC50 [5]: 16 µg/mL (≈ 45.8 µM) | Activity [24]: Active | MIC [25]: 1 µg/mL | Ratio [26]: >4 | Ratio [27]: 1 | MIC [28]: 1 µg/mL | Activity [29]: Active | MIC [30]: 2 µg/mL | MIC [7]: 4 µg/mL (≈ 11.4 µM) | MIC [31]: > 128 µg/mL | Activity [32]: Non-Toxic | MIC [33]: 1.3 to 5.6 µg/mL (≈ 3.72 to 16 µM) | MBC50 [10]: 16 µg/mL (≈ 45.8 µM) | Activity [34]: inactive | MIC50 [11]: 8 µg/mL (≈ 22.9 µM) | MIC [35]: 8 µg/mL (≈ 22.9 µM) | MIC [36]: > 128 µg/mL | Activity [12]: Active | MIC [14]: 0.5 µg/mL (≈ 1.43 µM) | fractional inhibitory concentration index (FICI) [37]: 0.63 - 1 | MBC50 [15]: 16 µg/mL (≈ 45.8 µM) | Ratio [38]: 2
